# Assay outcomes as filed in PubChem BioAssay.
# SF1 activator = SF-1 (human) activation | CHO-K1 Gal4-SF-1 LBD luciferase reporter; % increase over DMSO SF-1-specific signal | Q13285 | 65,000 tested, 1.9% active | activation, % at 10 µM;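 active = activation above the mean activation of all tested compounds plus 3 SD, cut at about 50% in these data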
#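 Material: CHO-K1 cells with Gal4–hSF-1 LBD chimera plus Gal4-driven luciferase / Input: 4,000 CHO-K1 cells per well / Incubation: compound exposure 20 h at 37 °C / Signal: luminescence read 15 min after SteadyLite luciferase reagent, after room-temperature equilibration / Read-out: percent activation versus DMSO / Benchmarks: DMSO negative control and −SF1 background wells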
# ERb SRC1 inh = blocks coactivator binding to human estrogen receptor beta; Q92731; TR-FRET ER-beta LBD / SRC1-Cy5 peptide binding; receptor agonist-loaded with 1 µM estradiol; inhibition, % at 25.6 µM; 86,000 tested, 1.3% active;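 active = compounds whose percent inhibition of the receptor-coactivator binding signal exceeds about 50% in the single-dose screen, limit read from the data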
# Target sequence (Q92731 whole entry, looked up, the tested form may be a part): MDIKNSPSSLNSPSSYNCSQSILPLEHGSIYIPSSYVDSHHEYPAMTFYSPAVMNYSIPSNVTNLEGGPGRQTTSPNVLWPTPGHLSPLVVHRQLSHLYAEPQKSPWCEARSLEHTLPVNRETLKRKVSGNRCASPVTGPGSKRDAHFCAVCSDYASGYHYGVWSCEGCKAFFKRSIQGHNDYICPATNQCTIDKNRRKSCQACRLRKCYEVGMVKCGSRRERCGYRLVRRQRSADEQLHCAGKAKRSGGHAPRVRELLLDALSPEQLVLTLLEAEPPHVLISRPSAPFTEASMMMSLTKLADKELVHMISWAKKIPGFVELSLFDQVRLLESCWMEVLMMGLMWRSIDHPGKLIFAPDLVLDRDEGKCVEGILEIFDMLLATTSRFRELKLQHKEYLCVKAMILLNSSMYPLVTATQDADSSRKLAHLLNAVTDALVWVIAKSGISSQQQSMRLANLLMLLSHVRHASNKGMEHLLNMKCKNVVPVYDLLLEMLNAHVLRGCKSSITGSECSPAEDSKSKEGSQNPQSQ
# RORA act = RORA (human) activation; P35398; CHO-K1 Gal4-RORA LBD luciferase reporter, luminescence; percent increase over mock-subtracted basal signal; activation, % at 10 µM; 65,000 tested, 1.5% active; AID 560;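 active = activation above the mean of all tested compounds plus 3 SD, cut at about 49% in these data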
# ERa SRC1 pot = ER-alpha (human) coactivator binding potentiation. P03372. TR-FRET ERalpha-LBD/SRC-Cy5 coactivator binding, 2 h; 100 = basal binding, no effect. coactivator binding (% of control), % at 25.6 µM. 86,000 tested, 1.3% active; in the data active = activity above about 200%;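 note: binding measured in presence of low estradiol as agonist stimulus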
# PTK2B oligo ant = antagonists of human Pyk2 oligomerization. z-score (the deposit names both 25 µM and 10 µM). 99,000 tested, 0.83% active. Q14289. Q293 cells, Pyk2 FERM NanoBiT luminescence; hits give low values;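 active = Z-score of -3 or lower, scaled per plate to the spread of control and sample wells; inactive = z-score above -3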;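 note: negative z-score means lost luminescence so less FERM oligomerization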
# ERa coact inh = blocks coactivator binding to human estrogen receptor alpha; TR-FRET ER-alpha LBD / SRC-1 peptide, estradiol-bound; inhibition, % at 25.6 µM; 86,000 tested, 1.7% active; AID 629; in the data active = inhibition above about 50%
# Hits are given with their value; - = inactive; . = not tested or not shown; + = active, no number; [ ] = remark or other dose. Rows were chosen to be rich in hits. Some 4.8% of all compounds tested hit in one or more screens of this group.
SMILES,SF1 activator,ERb SRC1 inh,RORA act,ERa SRC1 pot,PTK2B oligo ant,ERa coact inh
O=C(Nc1ccc2ccccc2c1)c1cccnc1,66,-,73,-,-,-
O=C(Cn1nnc(-c2ccc(N3CCOCC3)cc2)n1)OC1CCCCC1,-,-,-,208,-,-
C=CCn1c(=O)[nH]c2cc(C(=O)N3CCN(c4ccc(C(C)=O)cc4)CC3)ccc2c1=O,-,-,-,-,-,68
O=C(c1ccco1)N1CCN(C(c2ccccc2)c2nnnn2C2CCCC2)CC1 (configuration not stated),.,-,.,-,-,-
COc1ccc(-c2ccc(-c3noc(-c4ccccc4C)n3)c(OC)n2)cc1,-,-,-,230[fluorescence artefact?],-,-
CCC(C)c1ccc(NC(=O)C2CCCN(c3ncccn3)C2)cc1 (configuration not stated),72,.,76,.,-,.
CCOc1cc(S(=O)(=O)NCc2ccccn2)c(C)cc1C,-,.,-,.,.,.
CN(Cc1ccccc1)C(=O)[C@H]1CCC(=O)N1Cc1ccco1,.,-,.,-,-,-
CC1CCN(C(=O)C2c3ccccc3C(=O)N3CCc4ccccc4C23)CC1 (configuration not stated),-,-,-,623[fluorescence artefact?],-,-
O=C(Nc1ccc2c(c1)oc1ccccc12)c1ccc2c(c1)OCO2,-,-,-,-,-,-
COc1ccc(Br)cc1CNC(=O)C1CCCN(c2nc3ccccc3o2)C1 (configuration not stated),-,-,-,-,-,64
COC(=O)c1cc2c(C)nn(-c3ccccc3)c2s1,-,-,-,246,-,-
Cc1cc(C)c(NC(=O)c2cc3c(nc4sccn43)s2)c(C)c1,-,55[fluorescence artefact?],-,-,-,86[fluorescence artefact?]
CCN(CC)C(=O)CSc1ncnc2sc(-c3ccccc3)cc12,.,-,.,-,-,-
CCN(CC)c1ccc(C(=O)Nc2cccc(F)c2)cc1,54,-,-,-,-,-
COC(=O)c1ccc(OC(=O)c2ccc(OCc3c(C)noc3C)c(OC)c2)cc1,-,-,-,280[fluorescence artefact?],.,51[fluorescence artefact?]
O=C(c1ccc(Br)o1)N1CCN(c2ccc3nnc(-c4ccc(F)cc4)n3n2)CC1,.,-,.,-,.,-
Cn1cc(C(=O)NCCN2CCN(c3ccccc3F)CC2)c2c3ccccc3n(C)c2c1=O,-,-,-,-,.,-
O=c1[nH]c2c(s1)C(c1ccc(O)cc1)C1C3CCC(C3)C1S2 (configuration not stated),.,-,.,-,.,70
COc1ccc(-c2cc(C(=O)NCC(C)C)no2)cc1,-,-,-,-,-,-
CCOC(=O)N1CCN(c2c(NCCCOC(C)C)c(=O)c2=O)CC1,-,-,-,213,.,-
Cc1cnc(NC(=O)c2ccco2)s1,53,-,71,-,-,-
Cc1cccn2c(=O)c3cc(C(=O)Nc4ccc(N(C)C)cc4)n(C)c3nc12,-,62.4[fluorescence artefact?],-,-,.,96.0[fluorescence artefact?]
CN(C)S(=O)(=O)c1ccc(C(=O)Nc2ccc(Cl)cc2)cc1,-,64[fluorescence artefact?],-,-,.,-
O=C(Nc1ccccc1-c1ccccc1)C(c1ccccc1)c1ccccc1,.,.,.,.,-,.
SMILES,SF1 activator,ERb SRC1 inh,RORA act,ERa SRC1 pot,PTK2B oligo ant,ERa coact inh
Cc1ccccc1-c1noc(-c2ccc(O)cc2)n1,-,-,101,-,-,-
CCN(c1ccccc1)S(=O)(=O)c1ccc2[nH]cc(C(=O)NCCOC)c(=O)c2c1,-,-,-,-,-,50
Cc1nc(OCC(=O)c2ccc(Cl)cc2)c(C#N)c2c1COC(C)(C)C2,.,-,.,773[fluorescence artefact?],-,-
COc1nc(Nc2ccc([N+](=O)[O-])cc2)nc(NC(C)C)n1,.,.,.,.,-,.
Cn1cnc2cc(NC(=O)c3ccco3)ccc21,-,-,-,-,-,-
Cc1cc2c(c(=O)o1)C(C13C=CC(CC1)C3)C(C#N)=C(N)O2 (configuration not stated),-,-,-,-,-,-
CCOC(=O)c1nnn(-c2nonc2N)c1CN(CC)c1ccccc1,.,-,.,-,-,-
O=C(Nc1ccc2c(c1)oc1ccccc12)N1CCOCC1,52,-,-,-,-,-
COc1ccc(OC)c(NC(=O)c2ccccc2NS(=O)(=O)c2cccc3cccnc23)c1,.,.,.,.,-,.
Cn1c(=O)c2c(nc(SCC(=O)c3cccs3)n2Cc2ccc(F)cc2)n(C)c1=O,-,-,-,+[fluorescence artefact?],-,-
CC(=O)OC1CC(C)(C)N(OC(=O)c2ccccc2)C(C)(C)C1,-,-,-,-,-,-
Cc1cc2ccccc2n1CCNC(=O)c1ccc(S(=O)(=O)N2CCCCC2)cc1,.,-,.,348.4[fluorescence artefact?],.,-
COC(=O)CSc1nc2cc(C)cc(C)c2cc1C#N,-,-,-,210,-,-
CCN1CCN(Cc2c(O)c(Cl)cc3c(C)cc(=O)oc23)CC1,-,63,-,-,-,-
CCn1cc(Br)c(C(=O)NC(C)c2ccccc2)n1 (configuration not stated),-,-,-,-,-,-
CC(=O)NC(CCS(C)(=O)=O)C(=O)Nc1ccc(Oc2ccccc2)cc1 (configuration not stated),-,-,-,-,.,-
CCNC(=O)NC(=O)CSc1cccc(C(F)(F)F)c1,-,-,-,-,-,-
Cc1cccc(-n2c(SCc3cc(=O)n4ccsc4n3)nc3ccccc32)c1,-,-,-,-,-,60
Cc1c(C(C)O)nnn1-c1nonc1N (configuration not stated),-,-,-,-,-,-
O=C(CSC1=NCCN1)C1COc2ccccc2O1 (configuration not stated),-,-,-,-,-,-
COc1cccc(-c2cc(C(=O)Nc3ccccc3SC)no2)c1,-,-,66,-,-,-
O=C(CSc1nnc(-c2csc3c2CCCC3)o1)Nc1ccccc1,-,-,-,-,.,-
CCOC(=O)c1cc2sccc2n1CC(=O)OC(C)C,-,-,-,-,-,-
COc1nc(N2CCOCC2)nc(-n2cccc2)n1,-,-,-,-,-,-
CCCCCCc1cc2cc(-c3nnc(-c4ccccc4OC)o3)c(=O)oc2cc1O,.,-,.,-,-3.1,-
SMILES,SF1 activator,ERb SRC1 inh,RORA act,ERa SRC1 pot,PTK2B oligo ant,ERa coact inh
CCCCCCc1cc2cc(-c3nnc(-c4cc(OC)c(OC)c(OC)c4)o3)c(=O)oc2cc1O,.,-,.,224.0[fluorescence artefact?],.,-
O=C(CSc1nnc2sc3ccccc3n12)NCc1ccc2c(c1)OCO2,-,.,-,.,.,.
CCOc1ccc(C2=C(C=Nc3c(C)n(C)n(-c4ccccc4)c3=O)C(c3ccc(F)cc3)c3ccccc3O2)cc1 (configuration not stated),.,.,.,.,-,.
Cc1nc2sc(-c3ccccc3)cc2c(=O)[nH]1,.,-,.,-,-,-
O=C1Nc2ccccc2C(O)(C(=O)NC2CC2)N1c1ccc(Cl)c(Cl)c1 (configuration not stated),-,-,-,-,-,-
COc1ccc2nc3oc(C(=O)N4CCN(c5cccc(C(F)(F)F)c5)CC4)cc3cc2c1,-,-,-,-,-,66
COC(=O)c1sccc1NC(=O)c1ccc(OC)c(OC)c1,.,-,.,-,-,-
O=C(Nc1nc2ccccc2s1)C1CC(=O)N(c2ccc(F)cc2)C1 (configuration not stated),.,-,.,-,-,-
CCOc1ccc2cc(C#N)c(SCC(=O)NC(C)CC)nc2c1 (configuration not stated),-,-,-,337[fluorescence artefact?],.,-
CCCCC(CC)CNC(=O)c1ccc2c(c1)OCO2 (configuration not stated),-,-,-,-,-,-
